Results collected from several papers.
Lines come from different studies, so protocols differ.
CNR1: Cannabinoid receptor 1 (CNR1, Homo sapiens, UniProt P21554)
Oprm1: Mu-type opioid receptor (Oprm1, Mus musculus, UniProt P42866)

Compound	target	assay	setting	measurement	result
CCCCC1CNC2CCc3ccc(OC)cc3C12 (racemic)	Sigma non-opioid intracellular receptor 1 (SIGMAR1, Homo sapiens, UniProt Q99720)	ligand displacement, radioligand	–	Ki	0.81 nM
COc1cc2c3c(c1OC)-c1c(OC)ccc(Cl)c1CC3N(C)CC2 (racemic)	5-hydroxytryptamine receptor 2A (HTR2A, Homo sapiens, UniProt P28223)	cell-free assay, radioligand	–	Ki	893 nM
CC(C)(NC(=O)c1nn(CC2CCCC2)c2ccccc12)c1cccc(C(N)=O)c1	CNR1	ligand displacement, radioligand	cell membranes	Ki	130 nM
CC[C@H](C)[C@@H](C(=O)N1CCC[C@H]1c1nccs1)N(C)C(=O)[C@H](CC(C)C)N(C)C(=O)[C@H](Cc1ccc(OC)cc1)N(C)C(=O)/C=C(\C)OC	CNR1	ligand displacement, radioligand	–	IC50	16600 nM
CC(C)[C@@H](CN1CCc2ccccc2C1)NC(=O)c1cccc(-c2cccc(O)c2)c1	Oprm1	ligand displacement, radioligand	–	Ki	1210 nM
COc1cc2c(cc1OC)CN(CCc1ccc(NC(=O)c3cccc4c(=O)c5cccc(OC)c5[nH]c34)cc1)CC2	Kappa-type opioid receptor (OPRK1, Homo sapiens, UniProt P41145)	cell-free assay	–	Ki	> 10000 nM
Cc1oc(-c2ccccc2)nc1CCOc1cccc2c1ccn2CCC(=O)O	Fatty acid-binding protein, intestinal (Homo sapiens, UniProt P12104, T55A)	ligand displacement, fluorescence	–	Kd	31900 nM
CCCCC/C=C\[C@H](C)/C=C\C/C=C\Cc1ccccc1CCCC(=O)N[C@H](C)CO	CNR1	β-arrestin recruitment, agonist	–	EC50	1960 nM
CCCCCn1nc(C(=O)NC(C)(C)c2cccc(C(N)=O)c2)c2ccccc21	CNR1	ligand displacement, radioligand	cell membranes	Ki	250 nM
CC(C)[C@H](CN1CCc2ccccc2C1)NC(=O)Cc1c[nH]c2ccccc12	Oprm1	ligand displacement, radioligand	–	Ki	420 nM
C[C@@H](O)[C@@H]1NC(=O)CNC(=O)[C@H](Cc2c[nH]cn2)NC(=O)[C@H](Cc2c[nH]c3ccccc23)NC(=O)[C@H](CC(N)=O)NC(=O)CNC(=O)C[C@@H](C(=O)N[C@@H](Cc2c[nH]c3ccccc23)C(=O)N[C@@H](Cc2ccccc2)C(=O)N[C@@H](Cc2ccccc2)C(=O)N[C@@H](CC(N)=O)C(=O)N[C@@H](Cc2ccc(O)cc2)C(=O)N[C@@H](Cc2ccc(O)cc2)C(=O)N[C@@H](Cc2c[nH]c3ccccc23)C(=O)O)NC(=O)[C@@H]2CCCN2C(=O)[C@H](CO)NC1=O	Endothelin-1 receptor (EDNRA, Homo sapiens, UniProt P25101)	ligand displacement, radioligand	cell membranes	IC50	> 10000 nM
CC(C)(NC(=O)c1nn(CCCCCF)c2ccccc12)c1cccc(C(N)=O)c1	CNR1	ligand displacement, radioligand	cell membranes	Ki	68 nM
O=C(O)C(F)(F)OC(F)(F)C(F)(F)OC(F)(F)C(F)(F)OC(F)(F)C(F)(F)C(F)(F)C(F)(F)F	Fatty acid-binding protein, brain (Homo sapiens, UniProt O15540)	ligand displacement, fluorescence	–	Kd	20 nM
CCCCC/C=C\C/C=C\C/C=C\Cc1ccccc1CCCC(=O)N[C@H](C)CO	CNR1	cAMP, agonist	–	EC50	315 nM
CC(C)(NC(=O)c1nn(Cc2ccc(C#N)cc2)c2ccccc12)c1cccc(C(N)=O)c1	CNR1	ligand displacement, radioligand	cell membranes	Ki	98 nM
O=c1cc(CSc2ccc(N=Cc3ccc(F)cc3)cc2)occ1O	PPO3 (Agaricus bisporus, UniProt C7FF04)	enzyme activity, inhibitor, absorbance	–	IC50	53500 nM
